Hsp70 activator = Hsp70 transcriptional activation, primary screen | AID 1203 | 0.04% of 200,000 active | activation, % at 10 µM | HeLa Hsp70 promoter luciferase reporter, luminescence; scaled: vehicle 0, proteasome-inhibitor control 100%;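 active means activation above the mean across all tested compounds plus 3 SD, cutoff set per campaign, cut at about 5.5% in these data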;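 further: 100% = MG132 at 30 µM as the positive control and 0% = DMSO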
Lmaj promast = Leishmania major promastigote growth inhibition; Leishmania major promastigotes, resazurin fluorescence viability; inhibition, % at 10 µM; 9% of 200,000 active; AID 1063; in the data active means inhibition above about 50%;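 further: promastigotes grown with compound for 44 hours at 28 °C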
HSF1 inhib = HSF1 inhibition. NIH3T3-HGL HSE-luciferase, MG132-induced, luminescence 8 h; active compounds read low. activity change, negative = inhibition, % at 7.5 µM (by protocol). 0.77% of 300,000 active;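 active means more than half of replicate wells show activity change below -50%, luminescence cut by over half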;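 further: luciferase reports HSF-1 transcriptional activity via heat shock element; 0% = median of DMSO wells and -100% = zero luminescence signal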
T cruzi repl = T. cruzi replication inhibition; inhibition, % (test concentration not listed); AID 1885; 1.4% of 300,000 active; T. cruzi beta-gal in NIH3T3, luminescence, 90 h;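 active means mean inhibition across valid replicates above about 55%, limit read from the data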;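 further: signal also drops with host cell toxicity which is not excluded here; 0% = plate median of DMSO wells and 100% = zero luminescence signal; higher percent means less beta-gal luminescence so fewer parasites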
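Incubation – ≥90 h infection period, 3 h prior cell attachment · System – NIH/3T3 fibroblasts plus reporter T. cruzi · Doses – compound pinned at 50 nL/well, DMSO · Read-out basis – percent inhibition of parasite-derived β-gal signal · Signal – luminescent β-galactosidase signal after 60 min lysis · Also added – 5000 T. cruzi trypomastigotes/well · Medium – Low-serum DMEM with 2% FBS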
HSF-1 act = increases HSF-1 driven luciferase reporter signal. NIH3T3-HGL HSF-1 luciferase reporter, MG132, 8 h; 100% = twice DMSO control signal. activation, % at 9 µM. 1.7% of 300,000 active. AID 504408;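 active means mean replicate activation of at least 50% with a set share of replicates each reaching 50%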;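 further: 0% = median of the neutral control wells and 100% = twice that signal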
* hit, by the source's call. The full list was thinned out, with hits kept by preference.

For CCN1/C(=C/c2ccc3cccc(C)c3[n+]2CC)Sc2ccccc21 the results were Hsp70 activator 0, Lmaj promast 101*, HSF1 inhib -5, T cruzi repl 58* and HSF-1 act -14.
O=C(/C=C/c1ccccc1)c1ccc2c(c1)OCCCCO2 was read as Hsp70 activator 0, Lmaj promast 44, HSF1 inhib 21, T cruzi repl -21 and HSF-1 act 34.
For O=C(/C=C/c1ccccc1Cl)c1ccccc(=O)c1O the results were Hsp70 activator 0, Lmaj promast 100*, HSF1 inhib 7, T cruzi repl 58* and HSF-1 act 5.
For COc1ccc(C(C[N+](=O)[O-])c2c(C)cc3ccccn23)cc1 (stereo not given) the results were Hsp70 activator 0, Lmaj promast 99*, HSF1 inhib -1, T cruzi repl 14 and HSF-1 act 8.
Screening Fc1ccccc1-c1nc(NCc2ccccc2)c2ccccc2n1 returned HSF1 inhib 1, T cruzi repl 17 and HSF-1 act -3.
For Cc1cc(Cl)c(S(=O)(=O)N2CCCC2)cc1OCC(N)=O the results were Hsp70 activator 0, Lmaj promast 4, HSF1 inhib -3, T cruzi repl 25 and HSF-1 act 3.
Screening CCn1c(/C=C\c2ccccc2C)nc2ccccc2c1=O returned Hsp70 activator 0, Lmaj promast 21, HSF1 inhib 7, T cruzi repl 15 and HSF-1 act 33.
O=C(CCCN1C(=O)/C(=C\c2cccc(Br)c2)SC1=S)Nc1cccnc1 was read as Hsp70 activator 0, Lmaj promast 58*, HSF1 inhib 5, T cruzi repl 16 and HSF-1 act 6.
For Cc1nc2nc[nH]c2cc1Br the results were Hsp70 activator 0, Lmaj promast 0, HSF1 inhib -1, T cruzi repl -8 and HSF-1 act 5.
Cn1ccnc1CC(O)(c1ccccc1)c1ccccc1 was read as HSF1 inhib -4, T cruzi repl -14 and HSF-1 act -12.
Nc1nc(SCC(=O)c2cccs2)n[nH]1 was read as Hsp70 activator 0, Lmaj promast -8, HSF1 inhib 0, T cruzi repl -8 and HSF-1 act 2.
For CCN(CC)C(=O)COc1coc(CN2CCN(c3ccccc3)CC2)cc1=O the results were HSF1 inhib 0, T cruzi repl 11 and HSF-1 act 7.
CC(C)(C)c1ccc(S(=O)(=O)N2CCC(c3nc4ccc(Cl)cc4[nH]3)CC2)cc1 was read as Hsp70 activator 1, Lmaj promast 18, HSF1 inhib 4, T cruzi repl 55* and HSF-1 act -2.
COc1ccc(N2CCN(CC(O)COc3ccccc3[N+](=O)[O-])CC2)cc1 (stereo not given) was read as Hsp70 activator 0, Lmaj promast 92*, HSF1 inhib 10, T cruzi repl 19 and HSF-1 act 25.
COc1ccc(/C=C2\N=C(SC)N(c3ccccc3OC)C2=O)cc1 was read as Hsp70 activator 0, Lmaj promast 28, HSF1 inhib -7, T cruzi repl 11 and HSF-1 act 0.
For CC1(C)CC2=C(CO1)C(=S)NC(c1ccccc1)N2CC1CCCO1 (stereo not given) the results were HSF1 inhib 0, T cruzi repl 20 and HSF-1 act -3.
CC(C)OC(=O)CCCCCN1C(=O)CSC1=S was read as Hsp70 activator -1, Lmaj promast 37, HSF1 inhib 8, T cruzi repl 56* and HSF-1 act 2.
`COc1ccc(/C=C2\CCCCC2=O)cc1` gave HSF1 inhib 3, T cruzi repl -8 and HSF-1 act 22.
For COc1cc(/C=N/NS(=O)(=O)c2ccc(C)cc2)ccc1OCc1cccc(C(=O)O)c1 the results were Hsp70 activator -1, Lmaj promast -5, HSF1 inhib -64*, T cruzi repl 1 and HSF-1 act -68.
For Cc1ccc(CNC(=O)CSc2c3c(nc4ccc(Cl)cc24)CCCC3)o1 the results were Hsp70 activator 0, Lmaj promast 15, HSF1 inhib 69, T cruzi repl 19 and HSF-1 act 120*.
`OCc1c(OCc2cccc(F)c2)ccc2ccccc12` gave HSF1 inhib 36, T cruzi repl -2 and HSF-1 act 62*.
Screening O=C(Oc1cccc2cccnc12)c1cccs1 returned Hsp70 activator 0, Lmaj promast 100*, HSF1 inhib 24, T cruzi repl 24 and HSF-1 act 43.
Cc1ccc(-n2cc(CNCCCn3ccnc3C)c(-c3ccc(F)cc3)n2)cc1 was read as Hsp70 activator 1, Lmaj promast 100*, HSF1 inhib 4, T cruzi repl 84* and HSF-1 act 10.
For CCN(CC)CCCNC(=O)c1cc2c(-c3cccc(OC)c3)nn(C)c2s1 the results were HSF1 inhib 10, T cruzi repl 48 and HSF-1 act 16.
For Cc1ccc(C(=O)Nc2ccccc2C(=O)NC(Cc2ccccc2)C(=O)O)cc1 (stereo not given) the results were Hsp70 activator 0, Lmaj promast 4, HSF1 inhib -4, T cruzi repl -23 and HSF-1 act 7.
Screening O=C(CSc1nnc(-c2cccnc2)n1Cc1ccco1)c1ccccc1 returned Hsp70 activator 0, Lmaj promast -7, HSF1 inhib 5, T cruzi repl -7 and HSF-1 act 2.
O=c1[nH]ncc(N2CCCC2)c1Cl was read as Hsp70 activator 0, Lmaj promast -3, HSF1 inhib -5, T cruzi repl -9 and HSF-1 act 0.
For O=C(COC(=O)c1cnccn1)c1ccc(C2CCCCC2)cc1 the results were HSF1 inhib 3, T cruzi repl 11 and HSF-1 act 9.
Screening O=C(NC1CCS(=O)(=O)C1)c1ccc(S(=O)(=O)N2CCCCC2)cc1 (stereo not given) returned Hsp70 activator 0, Lmaj promast -8, HSF1 inhib -2, T cruzi repl -4 and HSF-1 act -9.
`O=C(CCN1CCN(c2ccccc2)CC1)NNC(=S)Nc1ccccc1Cl` gave Hsp70 activator 0, Lmaj promast 0, HSF1 inhib -11, T cruzi repl -4 and HSF-1 act 1.
CCCCN(C)Cc1c(C)[nH]c2c(ccc3ccccc32)c1=O was read as HSF1 inhib -2, T cruzi repl -8 and HSF-1 act 8.

Compound activity from PubChem.
